Sampled rows, rich in hits. Any-hit rate of the full collection: about 3.5%.
MrgX1 agonist = agonists of human MrgX1 receptor; B-score at 10 µM; Q96LB2; 310,000 compounds, 0.44% hits; MrgX1-HEK293 cells, Fluo-4 calcium fluorescence, agonist mode; hits give high values;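 active = calcium response B-score plate-corrected fluorescence ratio at least 3 library SD, with starting fluorescence B-score inside 5 SD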
Target sequence (Q96LB2 whole entry, looked up): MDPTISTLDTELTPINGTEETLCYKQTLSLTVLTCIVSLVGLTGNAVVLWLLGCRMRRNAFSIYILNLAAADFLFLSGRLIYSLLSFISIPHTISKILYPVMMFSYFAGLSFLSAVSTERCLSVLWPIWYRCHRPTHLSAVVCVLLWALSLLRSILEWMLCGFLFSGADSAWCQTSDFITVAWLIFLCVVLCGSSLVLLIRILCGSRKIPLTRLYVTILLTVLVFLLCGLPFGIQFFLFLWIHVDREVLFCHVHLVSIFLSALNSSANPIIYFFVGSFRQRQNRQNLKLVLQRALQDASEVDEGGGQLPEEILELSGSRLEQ
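Material: MrgX1-expressing HEK293 cells; input: 15,000 cells per well; doses: test compound given as first of three sequential additions; schedule: overnight plating before 1 h dye loading; technique: Fluo-4 NW calcium-flux fluorescence, kinetic read; evaluation: baseline-normalised fluorescence change ratio, B-scored; control set: plate-wise positive and negative controls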
RGS4 act = RGS4 potentiation or activation; AID 463111; HEK293 M3R/inducible RGS4, carbachol calcium flux Fluo4; hits give low values; 310,000 compounds, 0.92% hits; B-score at 10 µM;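 active = B-score of the integrated calcium signal more than 4 SD below the library mean, with starting fluorescence not abnormally high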;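 also: negative B-score means reduced calcium response which marks RGS4 activation or potentiation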
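Assay system: Inducible-RGS4 HEK293 cells carrying M3 receptor | Schedule: Compound preincubation 20 min at room temperature before agonist | Signal: Kinetic calcium fluorescence imaging with Fluo4-AM dye, 2 µM | Read-out basis: B score from integrated fluorescence ratio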
RGS4 block = inhibitors of human RGS4. P49798. HEK293 M3R/RGS4 inducible, Fluo-4 calcium flux; hits give high values; triggered by carbachol at its EC20. B-score at 10 µM. 310,000 compounds, 0.45% hits. AID 463165;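 active = B-score, a plate-corrected calcium signal, over three deviations above library mean, with baseline fluorescence within five deviations of library mean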;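 also: RGS4 expression induced by doxycycline in cells with stable M3 receptor; B-score is computed from the integrated fluorescence ratio over baseline after carbachol; higher B-score means a larger calcium signal and so more RGS4 inhibition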
Target sequence (P49798 whole entry, looked up): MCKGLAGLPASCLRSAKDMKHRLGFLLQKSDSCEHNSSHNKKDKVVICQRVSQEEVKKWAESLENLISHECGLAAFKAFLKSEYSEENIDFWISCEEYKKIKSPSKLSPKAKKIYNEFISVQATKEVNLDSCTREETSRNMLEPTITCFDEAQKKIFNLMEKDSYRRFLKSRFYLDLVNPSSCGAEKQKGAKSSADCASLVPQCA
MrgX1 allo act = allosterically activates human MrgX1 receptor signaling; MrgX1-HEK293, Fluo-4 calcium flux, FDSS; hits give high values; B-score at 10 µM; 310,000 compounds, 0.63% hits;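 active = plate-corrected calcium response at least 3 library SD above typical, normal starting fluorescence, not activating the receptor alone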;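 also: compound read alongside a low EC10 to EC30 dose of BAM8-22 agonist; peak minus trough fluorescence over baseline measured at the second addition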
MrgX1 antagonist = antagonists of human MrgX1 receptor | MRGX1-HEK293 calcium flux, Fluo-4, BAM8-22 antagonism; hits give low values | AID 588676 | Q96LB2 | 310,000 compounds, 1.3% hits | B-score at 10 µM;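 active = calcium-response B-score plate-corrected more than 3 library SD below zero, starting fluorescence within 5 deviations, no agonist response on first addition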;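 also: peak minus trough fluorescence over baseline after final BAM8-22 challenge near maximal dose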
MrgX1 allo conf = confirmation of human MrgX1 receptor positive allosteric modulators. activation (ratio percentage), % at 10 µM. shares compounds with MrgX1 allo act. 1,200 compounds, 13% hits. MrgX1-HEK293, Fluo-4 calcium fluorescence, FDSS;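 active = ratio at least 3 SD above the weak peptide control, stable starting fluorescence, no direct agonism earlier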;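 also: compound followed by low BAM8-22 agonist challenge near EC20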
HEK293 Ca flux = counter-screen for MrgX1 antagonists: effect in parental HEK293 cells. shares compounds with MrgX1 antagonist. 4,000 compounds, 2% hits. Fluo-4 calcium fluorescence, FDSS. fluorescence ratio F(max-min)/F0 at 10 µM. AID 624111;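 active = duplicate-averaged calcium fluorescence ratio at least three times the standard deviation of buffer wells, a nonspecific response in parental cells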
HEK293 Ca counter = MrgX1 allosteric activator counter-screen hit in parental HEK293 cells; fluorescence ratio F(max-min)/F0 at 10 µM; 4,000 compounds, 0.4% hits; shares compounds with MrgX1 antagonist; parental HEK293 calcium flux, Fluo-4 fluorescence ratio; hits give high values;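 active = calcium fluorescence ratio, averaged over duplicates, at least 3 SD of the buffer-well ratio, meaning a nonspecific response in receptor-free cells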;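 also: untransfected parental HEK293 lacking MrgX1 used as counterscreen for MrgX1 allosteric activators; fluorescence change taken during the second addition on a kinetic imager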
HEK293 Ca cntr2 = activity in parental HEK293 cells lacking MrgX1 receptor. fluorescence ratio F(max-min)/F0 at 10 µM. 4,000 compounds, 8.7% hits. Fluo-4 calcium fluorescence (FDSS); hits give high values. shares compounds with MrgX1 antagonist;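 active = calcium fluorescence ratio at least three times the spread of buffer wells, meaning a non-specific response in parental cells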
Starred values were filed as active, the others as inactive; i = inactive; nt = not tested or not shown.

SMILES	MrgX1 agonist	RGS4 act	RGS4 block	MrgX1 allo act	MrgX1 antagonist	MrgX1 allo conf	HEK293 Ca flux	HEK293 Ca counter	HEK293 Ca cntr2
CCc1cccc2sc(N3CCN(C(=O)c4ccc([N+](=O)[O-])o4)CC3)nc12	i	i	i	i	i	nt	nt	nt	nt
O=C(NCc1ccccn1)c1ccc(COc2ccc(Cl)cc2)o1	i	i	i	7.31*	i	i	i	i	i
CCCCc1ccc(S(=O)(=O)Nc2ccc(C)c(NS(C)(=O)=O)c2)cc1	i	i	i	9.7*	i	i	i	i	i
CC(CCc1ccc(O)cc1)NC1c2ccccc2-c2ccccc21 (stereo not given)	i	i	i	7.1*	i	i	i	i	i
CC(C)C(=O)Nc1cccc(C(=O)NCc2ccc3c(c2)OCO3)c1	i	i	i	i	i	nt	nt	nt	nt
COc1ccc(CCN2CC(C(=O)NCC(=O)Nc3ccc(F)c(F)c3)CC2=O)cc1OC (stereo not given)	i	i	i	i	i	nt	nt	nt	nt
Cc1cc2c(c(SCC(N)=O)n1)C(=O)OC2	i	i	i	6.7*	i	i	i	i	i
O=C(COc1ccc(Cl)cc1Cl)Nc1cccnc1	i	i	i	8.66*	i	i	i	i	i
CC(=O)Nc1ccc(NC(=O)c2ccccc2CCc2ccccc2)cc1	i	i	i	15*	i	i	i	i	i
COc1ccc(-c2oc3ccccc3c2C(=O)Oc2ccccc2)cc1	i	i	i	8.68*	i	i	i	i	68.3*
Fc1ccc(-n2nnc(-c3cccnc3)n2)cc1	i	i	i	i	i	nt	nt	nt	nt
CC(C)(C)OC(=O)N1CCC(CNC(=O)c2ccc(F)cc2)CC1	i	i	i	34.5*	i	i	i	i	i
c1ccc(Sc2ncnc3ccccc23)cc1	i	i	i	18*	i	27.9%*	i	i	i
COC(=O)C1=C(N)c2c(F)cccc2C1(C#N)c1ccc(F)cc1 (stereo not given)	i	i	i	8.44*	i	i	i	i	i
COC(=O)c1ccccc1NC(=O)c1ccccc1N(C)S(C)(=O)=O	i	i	i	10*	i	i	i	i	i
CCn1cc([N+](=O)[O-])c(C(=O)Nc2nc3ccc(OC)cc3s2)n1	i	i	i	i	i	nt	nt	nt	nt
CC(=O)Nc1ccc(S(=O)(=O)NCc2cc(=O)n(C)c(=O)n2C)cc1	i	i	i	i	i	nt	nt	nt	nt
O=C(NCCNC(=O)c1ccc(-c2ccc(Cl)c(Cl)c2)o1)c1cnccn1	i	i	i	7.24*	i	i	i	i	i
COc1c2c(cc3oc(=O)c4c5ccc(O)cc5oc4c13)OC(C)(C)CC2	i	i	i	i	i	nt	nt	nt	nt
COc1ccc(-c2nc3ccccc3c(=O)n2CCOc2ccc(C)cc2C)cc1	i	i	i	i	i	nt	nt	nt	nt
CCN1C(=O)[C@@H]2[C@H](C1=O)[C@@H]1C(=O)Nc3ccccc3C(=O)N1[C@@H]2c1cccc(Cl)c1	i	i	i	i	i	nt	nt	nt	nt
COC(=O)c1ccc(OCCCCN2CC(C)OC(C)C2)cc1 (stereo not given)	i	i	i	10.2*	i	i	i	i	i
COc1ccc2c(CC(=O)N[C@@H](Cc3ccccc3)C(=O)O)cc(=O)oc2c1	i	i	i	i	i	nt	nt	nt	nt
CCN(CC)C(=O)Oc1ccnc2cc(Cl)ccc12	i	i	i	7.44*	i	i	i	i	i
CCOC(=O)c1ccc2c(c1)nc(-c1ccccn1)n2CC	i	i	i	7.57*	i	i	i	i	i
SMILES	MrgX1 agonist	RGS4 act	RGS4 block	MrgX1 allo act	MrgX1 antagonist	MrgX1 allo conf	HEK293 Ca flux	HEK293 Ca counter	HEK293 Ca cntr2
O=C(CCC1CCN(Cc2ccccc2O)CC1)NC1CC1	i	i	i	8.11*	i	i	i	i	i
O=C(NCc1ccccn1)c1ccc(Cl)cc1Cl	i	i	i	i	i	nt	nt	nt	nt
Cc1ccc(S(=O)(=O)CCC(=O)OCC(=O)c2cc(C)ccc2C)cc1	i	i	i	i	i	nt	nt	nt	nt
COc1cc2ccccc2cc1C(=O)OCC(=O)N(CC(C)C)c1c(N)n(Cc2ccccc2)c(=O)[nH]c1=O	i	i	i	i	i	nt	nt	nt	nt
CCCCCCCN1CCC(=O)N([C@H](CO)CC(C)C)CC1	i	i	i	i	i	nt	nt	nt	nt
Cc1ccc(NC(=O)Cn2cc3c(n2)CCC(C)C3)cc1 (stereo not given)	i	i	i	i	i	nt	nt	nt	nt
CN1CCCC(OC(=O)c2ccccc2Br)C1 (stereo not given)	i	i	i	6.57*	i	i	i	i	i
Cc1ccc2c(c1)N(CC(=O)NC(C)CCc1ccccc1)C(=O)c1cccnc1O2 (stereo not given)	i	i	i	i	i	nt	nt	nt	nt
Cc1ccc(-n2c(C)cc(C(=O)CSc3nncs3)c2C)cc1	i	i	i	7.04*	i	2.1%*	i	i	i
CCOC(=O)c1c(C)nc(-c2ccccc2)nc1N	i	i	i	7.43*	i	i	i	i	i
COc1ccc(CNC(=O)CCN2C(=O)c3ccncc3C2=O)cc1OC	i	i	i	26.7*	i	13.2%*	i	i	i
Cc1ccc(-n2c(COc3cccc(C)c3)n[nH]c2=S)cc1	i	i	i	11.3*	i	i	i	i	i
Cc1ccc(-n2c(CCc3ccccc3)n[nH]c2=S)cc1C	i	i	i	6.48*	i	i	i	i	i
Cc1ccccc1OC(C)C(=O)NCCC1=CCCCC1 (stereo not given)	i	i	i	10.9*	i	i	i	i	i
OCC1(Cc2ccccc2C(F)(F)F)CCN(Cc2ccccc2)CC1	i	i	i	i	i	nt	nt	nt	nt
